ChEMBL document CHEMBL3758168, “Hybrid triazoles: Design and synthesis as potential dual inhibitor of growth and efflux inhibition in tuberculosis” (Eur J Med Chem, 2016)
Values after ≈ are worked out from the molar mass of the structure shown.

What was measured:
[1] = system: Mycobacterium tuberculosis; assay: Antibacterial activity against Mycobacterium tuberculosis H37Rv ATCC 27294T assessed as isoniazid MIC at 2 ug/ml after 7 days by microdilution checkerboard assay; format: functional; details: 168 h
Procedure, shortened: (§1)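 Two-dimensional checkerboard in H37Rv at 10^5 CFU/ml in MB7H9/OADC. Partner drug (amikacin, EtBr, isoniazid, ofloxacin or rifampin) two-fold serially diluted across columns 3-11. Test compound two-fold serially diluted down rows 2-6. Plates incubated 7 days at 37 °C, then MTT added overnight. […] Run in triplicate.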

[2] = system: Mycobacterium tuberculosis; assay: Antibacterial activity against Mycobacterium tuberculosis H37Rv ATCC 27294T assessed as ethidium bromide MIC at 2 ug/ml after 7 days by microdilution checkerboard assay; format: functional; details: 168 h; procedure, shortened: as §1
[3] = system: Mycobacterium tuberculosis; assay: Modulation factor, ratio of ofloxacin MIC to compound MIC for Mycobacterium tuberculosis H37Rv ATCC 27294T at 128 ug/ml in presence of ofloxacin; format: functional
[4] = system: Mycobacterium tuberculosis; assay: Antibacterial activity against Mycobacterium tuberculosis H37Rv ATCC 27294T assessed as rifampin MIC at 128 ug/ml after 7 days by microdilution checkerboard assay; format: functional; details: 168 h
Procedure, shortened: (§2)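 M. tuberculosis H37Rv grown in MB7H9 + 10% OADC at 37 °C to OD600 0.8; plates inoculated at 10^5 CFU/ml. Rifampicin two-fold serially diluted across columns, test compound two-fold diluted down rows (two-dimensional checkerboard). Sealed, 37 °C for seven days, then MTT added and incubated overnight. MIC read as no colour change. Triplicate.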

[5] = system: Mycobacterium tuberculosis; assay: Antibacterial activity against Mycobacterium tuberculosis H37Rv ATCC 27294T assessed as ethidium bromide MIC at 4 ug/ml after 7 days by microdilution checkerboard assay; format: functional; details: 168 h; procedure, shortened: as §1
[6] = system: Mycobacterium tuberculosis; assay: Antibacterial activity against Mycobacterium tuberculosis H37Rv ATCC 27294T assessed as ofloxacin MIC at 8 ug/ml after 7 days by microdilution checkerboard assay; format: functional; details: 168 h; procedure, shortened: as §1
[7] = system: Mycobacterium tuberculosis; assay: Antibacterial activity against Mycobacterium tuberculosis H37Rv ATCC 27294T assessed as ethidium bromide MIC at 64 ug/ml after 7 days by microdilution checkerboard assay; format: functional; details: 168 h; procedure, shortened: as §1
[8] = system: Mycobacterium tuberculosis; assay: Antibacterial activity against Mycobacterium tuberculosis H37Rv ATCC 27294T assessed as isoniazid MIC at 4 ug/ml after 7 days by microdilution checkerboard; format: functional; details: 168 h; procedure, shortened: as §1
[9] = system: Mycobacterium tuberculosis; assay: Antibacterial activity against Mycobacterium tuberculosis H37Rv ATCC 27294T assessed as ofloxacin MIC at 16 ug/ml after 7 days by microdilution checkerboard assay; format: functional; details: 168 h; procedure, shortened: as §1
[10] = system: Mycobacterium tuberculosis; assay: Antibacterial activity against Mycobacterium tuberculosis H37Rv ATCC 27294T assessed as isoniazid MIC at 16 ug/ml after 7 days by microdilution checkerboard assay; format: functional; details: 168 h; procedure, shortened: as §1
[11] = system: Mycobacterium tuberculosis; assay: Antibacterial activity against Mycobacterium tuberculosis H37Rv ATCC 27294T assessed as ethidium bromide MIC at 128 ug/ml after 7 days by microdilution checkerboard assay; format: functional; details: 168 h; procedure, shortened: as §1
[12] = system: Mycobacterium tuberculosis; assay: Antibacterial activity against Mycobacterium tuberculosis H37Rv ATCC 27294T assessed as ofloxacin MIC at 4 ug/ml after 7 days by microdilution checkerboard assay; format: functional; details: 168 h; procedure, shortened: as §1
[13] = system: Mycobacterium tuberculosis; assay: Antibacterial activity against Mycobacterium tuberculosis H37Rv ATCC 27294T assessed as ofloxacin MIC at 32 ug/ml after 7 days by microdilution checkerboard assay; format: functional; details: 168 h; procedure, shortened: as §1
[14] = system: Mycobacterium tuberculosis; assay: Antibacterial activity against Mycobacterium tuberculosis H37Rv ATCC 27294T assessed as ethidium bromide MIC at 32 ug/ml after 7 days by microdilution checkerboard assay; format: functional; details: 168 h; procedure, shortened: as §1
[15] = system: Mycobacterium tuberculosis; assay: Modulation factor, ratio of isoniazid MIC to compound MIC for Mycobacterium tuberculosis H37Rv ATCC 27294T at 128 ug/ml in presence of isoniazid; format: functional
[16] = system: Mycobacterium tuberculosis; assay: Antibacterial activity against Mycobacterium tuberculosis H37Rv ATCC 27294T assessed as isoniazid MIC at 64 ug/ml after 7 days by microdilution checkerboard assay; format: functional; details: 168 h; procedure, shortened: as §1
[17] = system: Mycobacterium tuberculosis; assay: Antibacterial activity against Mycobacterium tuberculosis H37Rv ATCC 27294T assessed as amikacin MIC at 2 ug/ml after 7 days by microdilution checkerboard assay; format: functional; details: 168 h; procedure, shortened: as §1
[18] = system: Mycobacterium tuberculosis; assay: Antibacterial activity against Mycobacterium tuberculosis H37Rv ATCC 27294T assessed as ofloxacin MIC at 128 ug/ml after 7 days by microdilution checkerboard assay; format: functional; details: 168 h; procedure, shortened: as §1
[19] = system: Mycobacterium tuberculosis; assay: Antibacterial activity against Mycobacterium tuberculosis H37Rv ATCC 27294T assessed as rifampin MIC at 32 ug/ml after 7 days by microdilution checkerboard assay; format: functional; details: 168 h; procedure, shortened: as §2
[20] = system: Mycobacterium tuberculosis; assay: Antibacterial activity against Mycobacterium tuberculosis H37Rv ATCC 27294T assessed as amikacin MIC at 64 ug/ml after 7 days by microdilution checkerboard assay; format: functional; details: 168 h; procedure, shortened: as §1
[21] = system: Mycobacterium tuberculosis; assay: Antibacterial activity against Mycobacterium tuberculosis H37Rv ATCC 27294T assessed as rifampin MIC at 16 ug/ml after 7 days by microdilution checkerboard assay; format: functional; details: 168 h; procedure, shortened: as §2
[22] = system: Mycobacterium tuberculosis; assay: Antibacterial activity against Mycobacterium tuberculosis H37Rv ATCC 27294T assessed as amikacin MIC at 8 ug/ml after 7 days by microdilution checkerboard assay; format: functional; details: 168 h; procedure, shortened: as §1
[23] = system: Mycobacterium tuberculosis; assay: Antibacterial activity against Mycobacterium tuberculosis H37Rv ATCC 27294T assessed as amikacin MIC at 128 ug/ml after 7 days by microdilution checkerboard assay; format: functional; details: 168 h; procedure, shortened: as §1
[24] = system: Mycobacterium tuberculosis; assay: Antibacterial activity against Mycobacterium tuberculosis H37Rv ATCC 27294T assessed as isoniazid MIC at 128 ug/ml after 7 days by microdilution checkerboard assay; format: functional; details: 168 h; procedure, shortened: as §1
[25] = system: Mycobacterium tuberculosis; assay: Antibacterial activity against Mycobacterium tuberculosis H37Rv ATCC 27294T assessed as amikacin MIC at 4 ug/ml after 7 days by microdilution checkerboard assay; format: functional; details: 168 h; procedure, shortened: as §1
[26] = Ratio of compound IC50 to thioridazine IC50 for human MDM; format: ADME; details: read-out: Ratio IC50
[27] = system: Mycolicibacterium smegmatis; assay: Anti-tubercular activity against Mycobacterium smegmatis MC2 155 ATCC 700084 after 3 days by microdilution method; format: functional; details: MC2 155 ATCC 700084, 72 h
Procedure, shortened: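 M. smegmatis mc2155 grown in MB7H9 + 10% OADC at 37 °C with shaking to OD600 0.8. Inoculum set to 0.5 McFarland, diluted 1:100, and mixed 1:1 with two-fold serial dilutions in MB7H9. Plates incubated 3 days at 37 °C with growth and sterility controls. MIC taken as the lowest concentration with no visible growth.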

[28] = system: Mycobacterium tuberculosis; assay: Antibacterial activity against Mycobacterium tuberculosis H37Rv ATCC 27294T assessed as rifampin MIC at 8 ug/ml after 7 days by microdilution checkerboard assay; format: functional; details: 168 h; procedure, shortened: as §2
[29] = system: Mycobacterium tuberculosis; assay: Antibacterial activity against Mycobacterium tuberculosis H37Rv ATCC 27294T assessed as ofloxacin MIC at 64 ug/ml after 7 days by microdilution checkerboard assay; format: functional; details: 168 h; procedure, shortened: as §1
[30] = system: Mycobacterium tuberculosis; assay: Modulation factor, ratio of refampin MIC to compound MIC for Mycobacterium tuberculosis H37Rv ATCC 27294T at 128 ug/ml in presence of refampin; format: functional
[31] = system: Mycobacterium tuberculosis; assay: Antibacterial activity against Mycobacterium tuberculosis H37Rv ATCC 27294T assessed as rifampin MIC at 2 ug/ml after 7 days by microdilution checkerboard assay; format: functional; details: 168 h; procedure, shortened: as §2
[32] = system: Mycobacterium tuberculosis; assay: Antibacterial activity against Mycobacterium tuberculosis H37Rv ATCC 27294T assessed as ofloxacin MIC at 2 ug/ml after 7 days by microdilution checkerboard assay; format: functional; details: 168 h; procedure, shortened: as §1

CCCSc1nnc(COc2ccccc2C2=NOC(c3ccc(Cl)cc3Cl)C2)n1NC(=O)CCl (configuration not stated)
MIC [1]: 0.1 µg/mL
MIC [2]: 12.5 µg/mL
Ratio [3]: 32
MIC [4]: 0.0156 µg/mL
MIC [5]: 12.5 µg/mL
MIC [6]: 1 µg/mL
MIC [7]: 6.25 µg/mL
MIC [8]: 0.1 µg/mL
MIC [9]: 1 µg/mL
MIC [10]: 0.1 µg/mL
MIC [11]: 0.39 µg/mL
MIC [12]: 2 µg/mL
MIC [13]: 1 µg/mL
MIC [14]: 12.5 µg/mL
Ratio [15]: 64
MIC [16]: 0.1 µg/mL
MIC [17]: 1 µg/mL
MIC [18]: 0.625 µg/mL
MIC [19]: 0.5 µg/mL
MIC [20]: 1 µg/mL
MIC [21]: 0.5 µg/mL
MIC [22]: 1 µg/mL
MIC [23]: 0.125 µg/mL
MIC [24]: 0.00156 µg/mL
MIC [25]: 1 µg/mL
selectivity ratio [26]: 3
MIC [27]: 4 µg/mL (≈ 7.21 µM)
MIC [28]: 0.5 µg/mL
MIC [29]: 1 µg/mL
Ratio [30]: 64
MIC [31]: 0.5 µg/mL
MIC [32]: 2 µg/mL
